Molecules are shown by their SMILES. ≈ marks a conversion by molar mass, not a printed value. Calls of active or inactive are those of the source. The rule behind the calls is not given here. Non-standard residues stand in square brackets, D forms with d. Residues, ends and D or L forms follow the SMILES beside them. *: point of attachment. Myristoyl = CCCCCCCCCCCCCC(=O)*; Leu(ol) = CC(C)C[C@H](N)CO

Assay [1] has as its system Candida albicans. The assay is described as follows: Antifungal activity against Candida albicans at 200 ug/ml after 24 hrs by NCCLS M27-P broth macrodilution method. It counts as functional, organism-based.
Assay [2] concerns Candida albicans. The assay is described as follows: Antifungal activity against wild-type Candida albicans at 0.01 to 10 ug/mL after 24 hrs by NCCLS M27-P broth macrodilution method. It counts as functional, organism-based.
The test system of assay [3] is Candida albicans. Put plainly: Antifungal activity against Candida albicans harboring heterozygous deletion of PRE4/orf19.4230 at 0.01 to 10 ug/mL after 24 hrs by NCCLS M27-P broth macrodilution method. It counts as functional, organism-based.
For assay [4], the system named is Candida albicans. The assay is described as follows: Antifungal activity against wild-type Candida albicans at 10 ug/mL after 24 hrs by NCCLS M27-P broth macrodilution method. The format is functional, organism-based.
The subject of assay [5] is Candida albicans. The assay is described as follows: Antifungal activity against Candida albicans harboring heterozygous deletion of PRE4/orf19.4230 at 10 ug/mL after 24 hrs by NCCLS M27-P broth macrodilution method. The format is functional, organism-based.
In assay [6] the test system is Candida albicans. The assay is described as follows: Antifungal activity against Candida albicans harboring heterozygous deletion of orf19.5378/SCL1 after 24 hrs by NCCLS M27-P broth macrodilution method. It counts as functional.
The subject of assay [7] is Candida albicans. Put plainly: Ratio of lactacystin IC50 to compound IC50 for Candida albicans 26S proteasome.
A further assay has as its system Aspergillus fumigatus. Put plainly: Antifungal activity against Aspergillus fumigatus MF5668 after 24 hrs by NCCLS M27-P broth macrodilution method. The format is functional. The following applies: MF5668, 24 h. The method in brief: (§1)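 MIC panel run in the fitness-test medium (modified RPMI), following an earlier published MIC method.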
The test system of the next assay is Candida parapsilosis. Put plainly: Antifungal activity against Candida parapsilosis ATCC 22019 after 24 hrs by NCCLS M27-P broth macrodilution method. It counts as functional. As to conditions: Lodderomyces parapsilosis, ATCC 22019, 24 h. The method in brief: as §1
In assay [8] the test system is Candida albicans. Put plainly: Antifungal activity against Candida albicans after 24 hrs by NCCLS M27-P broth macrodilution method. The format is functional.
A further assay has as its system A549. Put plainly: Growth inhibition of human A549 cells at 3.1 to 50000 nM.
The subject of the next assay is Clavispora lusitaniae. Put plainly: Antifungal activity against Candida lusitaniae MY1396 after 24 hrs by NCCLS M27-P broth macrodilution method. The following applies: MY1396, 24 h. The format is functional. The method in brief: as §1
In the next assay the test system is Nakaseomyces glabratus. The assay is described as follows: Antifungal activity against Candida glabrata MY1381 after 24 hrs by NCCLS M27-P broth macrodilution method. The format is functional. As to conditions: MY1381, 24 h. Summed up: as §1
For assay [9], the system named is Candida albicans. The assay is described as follows: Antifungal activity against Candida albicans harboring heterozygous deletion of PRE4/orf19.4230 after 24 hrs by NCCLS M27-P broth macrodilution method. The format is functional.
In a further assay the test system is Pichia kudriavzevii. The assay is described as follows: Antifungal activity against Candida krusei ATCC 6258 after 24 hrs by NCCLS M27-P broth macrodilution method. The format is functional. As to conditions: ATCC 6258, 24 h. Summed up: as §1
For a further assay, the system named is PC-3. Put plainly: Growth inhibition of human PC3 cells. It counts as functional, cell-based. The method in brief: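 PC-3 cells treated for 48 h across an 8-point dose series (final 50 000, 12 500, 3125, 781.3, 195.3, 48.8, 12.2, 3.1 nM). Viable cell mass was measured by ATP luminescence (Vialight) to give IC50.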
The next assay has as its system Candida tropicalis. The assay is described as follows: Antifungal activity against Candida tropicalis MY1012 after 24 hrs by NCCLS M27-P broth macrodilution method. It counts as functional. The following applies: MY1012, 24 h. Summed up: as §1
Assay [10] in a line: Inhibition of Candida albicans 26S proteasome. The method in brief:
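Chymotrypsin-like proteasome activity measured by luminogenic Proteasome-Glo assay, with modifications. Used whole-cell extracts of exponential-phase C. albicans, about 10⁶ cell equivalents per assay.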

For assay [11], the system named is Candida albicans. The assay is described as follows: Antifungal activity against Candida albicans harboring heterozygous deletion of orf19.3168/RPN8 after 24 hrs by NCCLS M27-P broth macrodilution method. It counts as functional.
The subject of assay [12] is Candida albicans. Put plainly: Ratio of gliotoxin IC50 to compound IC50 for Candida albicans 26S proteasome.
In a further assay the test system is Staphylococcus aureus. Put plainly: Antibacterial activity against Staphylococcus aureus MB2865. It counts as functional.
The test system of assay [13] is Candida albicans. Put plainly: Antifungal activity against Candida albicans 2323 after 24 hrs by NCCLS M27-P broth macrodilution method. The format is functional. As to conditions: Candida albicans, 2323, 24 h. Summed up: as §1
Assay [14] deals with Candida albicans. Put plainly: Antifungal activity against Candida albicans harboring heterozygous deletion of orf19.4088/NUP188 after 24 hrs by NCCLS M27-P broth macrodilution method. It counts as functional.
Assay [15] relates to Trichophyton mentagrophytes. Put plainly: Antifungal activity against Trichophyton mentagrophytes MF7004 after 24 hrs by NCCLS M27-P broth macrodilution method. It counts as functional. As to conditions: MF7004, 24 h. Summed up: as §1

As to `CC(=O)N[C@@H](CSC(=O)[C@]1([C@@H](O)C(C)C)NC(=O)[C@H](C)[C@@H]1O)C(=O)O`, in the assay on Candida albicans [1], the outcome was inactive.

Turning to `CCCCCCCCCCCCCC(=O)N[C@@H](CC(N)=O)C(=O)N[C@@H](CCC(N)=O)C(=O)N[C@H](C=O)CC(C)C` (Myristoyl-Asn-Gln-Leu-aldehyde), the result with Candida albicans [2] and in the assay with Candida albicans [3] was Active.

For `CCCCCCCCCCCCCC(=O)N[C@@H](CC(N)=O)C(=O)N[C@@H](CCC(N)=O)C(=O)N[C@H](CO)CC(C)C` (Myristoyl-Asn-Gln-[Leu(ol)]), the result in the assay on Candida albicans [4] and in the assay on Candida albicans [5] was inactive.

For the compound `CCCCCCCCCCC[C@@H](O)CC(=O)N[C@@H](CC(N)=O)C(=O)N[C@H](C(=O)N[C@H](C=O)C(C)C)C(O)CC(N)=O` (stereo partly specified) [FELLUTAMIDE C], the MIC with Candida albicans [6] worked out at 2.5 µg/mL (≈ 4.27 µM); in the assay with Aspergillus fumigatus, 16 µg/mL (≈ 27.3 µM); in the assay on Candida parapsilosis, 2 µg/mL (≈ 3.41 µM); against Candida albicans [8], 1.25 µg/mL (≈ 2.13 µM); against Clavispora lusitaniae it was 16 µg/mL (≈ 27.3 µM); against Nakaseomyces glabratus, 4 µg/mL (≈ 6.83 µM). The MIC in the assay with Candida albicans [9] was 2.5 µg/mL (≈ 4.27 µM); against Pichia kudriavzevii, 4 µg/mL (≈ 6.83 µM); against Candida tropicalis, 4 µg/mL (≈ 6.83 µM); against Candida albicans [11], 2.5 µg/mL (≈ 4.27 µM); against Staphylococcus aureus it was greater than 32 µg/mL; against Candida albicans [13], 4 µg/mL (≈ 6.83 µM). The MIC in the assay on Candida albicans [14] was 2.5 µg/mL (≈ 4.27 µM); in assay [15], greater than 32 µg/mL. Moreover, the Ratio IC50 in the assay on Candida albicans [7] and in the assay on Candida albicans [12] was 10 each time. For the same compound, in the assay on A549, the “growth inhibition (GI)” value was “inactive”. Moreover, the IC50 was determined as 440 nM with PC-3 and 0.2 µg/mL (≈ 0.341 µM) in [10].

In the case of `CCCCCCCCCCC[C@@H](O)CC(=O)N[C@@H](CC(N)=O)C(=O)N[C@H](C(=O)N[C@H](C=O)CC(C)C)C(O)CC(N)=O` (stereo partly specified) [FELLUTAMIDE D], the result in the assay on Candida albicans [2] and in the assay with Candida albicans [3] was Active. The minimal inhibitory concentration (MIC) against Candida albicans [6] worked out at 10 µg/mL (≈ 16.7 µM); with Aspergillus fumigatus it was 32 µg/mL (≈ 53.4 µM); in the assay on Candida parapsilosis, 8 µg/mL (≈ 13.3 µM); in the assay on Candida albicans [8] it was 1.25 µg/mL (≈ 2.08 µM); in the assay on Clavispora lusitaniae, 32 µg/mL (≈ 53.4 µM); against Nakaseomyces glabratus it was 8 µg/mL (≈ 13.3 µM). Further, the minimal inhibitory concentration (MIC) is 10 µg/mL (≈ 16.7 µM) with Candida albicans [9]; 8 µg/mL (≈ 13.3 µM) in the assay with Pichia kudriavzevii; 8 µg/mL (≈ 13.3 µM) in the assay on Candida tropicalis; 10 µg/mL (≈ 16.7 µM) in the assay on Candida albicans [11]; greater than 32 µg/mL against Staphylococcus aureus; 16 µg/mL (≈ 26.7 µM) in the assay with Candida albicans [13]. The results for the MIC (with Candida albicans [14]; in assay [15]) were 10 µg/mL (≈ 16.7 µM) and greater than 32 µg/mL, respectively. Moreover, the Ratio IC50 in the assay with Candida albicans [7] and with Candida albicans [12] was 10 throughout. The “growth inhibition (GI)” value in the assay with A549 is “inactive”. In addition, the IC50 in the assay with PC-3 amounted to 160 nM; in assay [10], 0.2 µg/mL (≈ 0.333 µM).

Consider `CN1C(=O)[C@]23CC4=CC=C[C@H](O)[C@H]4N2C(=O)[C@@]1(CO)SS3` [GLIOTOXIN], for which, in the assay with Candida albicans [8], the lowest concentration to inhibit growth (MIC) was 4 µg/mL (≈ 12.3 µM).

What is called MIC is the lowest concentration found to suppress growth. Broadly, the IC50 is the concentration that gives 50% inhibition.
